According to ChEMBL document CHEMBL1154975, “Selective inducible microsomal prostaglandin E(2) synthase-1 (mPGES-1) inhibitors derived from an oxicam template” (Bioorg Med Chem Lett, 2010):

Target: T1, Prostaglandin E synthase (Homo sapiens, UniProt O14684)
T1 sequence (O14684 whole entry): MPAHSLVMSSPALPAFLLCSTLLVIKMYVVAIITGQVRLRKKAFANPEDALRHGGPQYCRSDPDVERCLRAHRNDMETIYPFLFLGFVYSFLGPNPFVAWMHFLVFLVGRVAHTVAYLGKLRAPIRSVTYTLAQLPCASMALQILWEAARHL
Test: Inhibition of human mPGES1 in IL1-beta treated human FF cells assessed as blockade of PGH2 to PGE2 conversion after 50 mins by ELISA
Format: cell-based
Method in brief: (§1)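 Human fetal fibroblasts in DMEM/15% FBS at 37 °C, 5% CO2; after 20–24 h, stimulated 20–24 h with 1 ng/mL IL-1β, washed, compound 50 min in serum-free DMEM, then 10 µM arachidonic acid 10 min. PGE2 by ELISA. For PGF2α, SnCl2 added after compound for 10 min before arachidonic acid. IC50 from duplicate data.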

Row | SMILES | IC50
1 | O=C(Nc1ccc(-c2ccc(Cl)cc2Cl)cc1)C1=C(O)c2ccccc2S(=O)(=O)N1 | < 760 nM
2 | O=C(Nc1ccc(Oc2ccc(Cl)cc2)cc1)C1=C(O)c2ccccc2S(=O)(=O)N1 | 6730 nM
3 | CN1C(C(=O)Nc2ccc(-c3ccc(Cl)c(Cl)c3)cc2)=C(O)c2ccccc2S1(=O)=O | 2040 nM
4 | O=C(Nc1ccc(-c2ccc(Cl)c(Cl)c2)cc1)C1=C(O)c2cc(O)ccc2S(=O)(=O)N1 | 1450 nM
5 | O=C(Nc1ccc(Nc2ccc(Cl)cc2)cc1)C1=C(O)c2ccccc2S(=O)(=O)N1 | 4240 nM
6 | O=C(Nc1ccc(-c2ccc(Cl)cc2)cc1)C1=C(O)c2ccccc2S(=O)(=O)N1 | 1450 nM
7 | O=C(Nc1cccc(C(=O)c2ccc(Cl)cc2)c1)C1=C(O)c2ccccc2S(=O)(=O)N1 | 2160 nM
8 | O=C(Nc1ccc(-c2cccc(Cl)c2)cc1)C1=C(O)c2ccccc2S(=O)(=O)N1 | 3440 nM

Target: T2, Prostaglandin G/H synthase 2 (Homo sapiens, UniProt P35354)
T2 sequence (P35354 whole entry): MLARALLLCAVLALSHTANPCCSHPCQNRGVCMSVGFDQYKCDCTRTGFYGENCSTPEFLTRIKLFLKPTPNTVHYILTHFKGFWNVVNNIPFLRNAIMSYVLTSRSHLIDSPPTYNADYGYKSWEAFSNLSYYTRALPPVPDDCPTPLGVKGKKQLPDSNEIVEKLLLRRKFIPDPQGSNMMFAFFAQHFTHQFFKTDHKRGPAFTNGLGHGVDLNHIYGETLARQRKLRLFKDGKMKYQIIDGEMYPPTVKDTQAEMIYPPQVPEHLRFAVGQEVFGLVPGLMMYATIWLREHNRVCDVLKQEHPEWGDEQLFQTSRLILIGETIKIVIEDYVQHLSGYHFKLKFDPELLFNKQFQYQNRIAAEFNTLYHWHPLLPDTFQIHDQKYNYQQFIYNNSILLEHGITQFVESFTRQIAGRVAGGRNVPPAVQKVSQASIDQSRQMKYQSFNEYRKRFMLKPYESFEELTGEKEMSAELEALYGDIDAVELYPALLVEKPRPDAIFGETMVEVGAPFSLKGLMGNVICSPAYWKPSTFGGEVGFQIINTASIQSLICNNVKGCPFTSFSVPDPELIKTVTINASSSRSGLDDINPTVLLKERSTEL
Test: Inhibition of human COX2 in IL1-beta treated human FF cells assessed as blockade of SnCl2-mediated PGH2 to PGF2alpha conversion after 50 mins by ELISA
Format: cell-based
Method in brief: as §1

Row | SMILES | IC50
9 | O=C(Nc1ccc(-c2ccc(Cl)cc2Cl)cc1)C1=C(O)c2ccccc2S(=O)(=O)N1 | > 74800 nM
10 | O=C(Nc1ccc(Oc2ccc(Cl)cc2)cc1)C1=C(O)c2ccccc2S(=O)(=O)N1 | 70000 nM
11 | O=C(Nc1ccc(-c2ccc(Cl)c(Cl)c2)cc1)C1=C(O)c2cc(O)ccc2S(=O)(=O)N1 | > 100000 nM
12 | O=C(Nc1ccc(Nc2ccc(Cl)cc2)cc1)C1=C(O)c2ccccc2S(=O)(=O)N1 | > 100000 nM
13 | O=C(Nc1ccc(-c2ccc(Cl)cc2)cc1)C1=C(O)c2ccccc2S(=O)(=O)N1 | 33700 nM
14 | O=C(Nc1cccc(C(=O)c2ccc(Cl)cc2)c1)C1=C(O)c2ccccc2S(=O)(=O)N1 | 95300 nM
15 | O=C(Nc1ccc(-c2cccc(Cl)c2)cc1)C1=C(O)c2ccccc2S(=O)(=O)N1 | 74700 nM

Target: T1, Prostaglandin E synthase
Test: Inhibition of human mPGES1 assessed as PGE2 level after 41 sec by ELISA
Method in brief: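 Enzyme in 100 mM potassium phosphate pH 6.2 with 2.5 mM glutathione, compound added in DMSO. Reaction started with PGH2 (final 2 µM), stopped with 2.5 mM FeCl2, diluted 120-fold into ELISA buffer. PGE2 by ELISA against a standard curve. % control set between reference-inhibited and enzyme-only controls; IC50 by 4-parameter log fit of duplicate data.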

Row | SMILES | IC50
16 | O=C(Nc1ccc(-c2ccc(Cl)cc2Cl)cc1)C1=C(O)c2ccccc2S(=O)(=O)N1 | 43 nM
17 | O=C(Nc1ccc(Oc2ccc(Cl)cc2)cc1)C1=C(O)c2ccccc2S(=O)(=O)N1 | 530 nM
18 | CN1C(C(=O)Nc2ccc(-c3ccc(Cl)c(Cl)c3)cc2)=C(O)c2ccccc2S1(=O)=O | 280 nM
19 | O=C(Nc1ccc(-c2ccc(Cl)c(Cl)c2)cc1)C1=C(O)c2cc(O)ccc2S(=O)(=O)N1 | 98 nM
20 | O=C(Nc1ccc(Nc2ccc(Cl)cc2)cc1)C1=C(O)c2ccccc2S(=O)(=O)N1 | 150 nM
21 | O=C(Nc1ccc(-c2ccc(Cl)cc2)cc1)C1=C(O)c2ccccc2S(=O)(=O)N1 | 290 nM
22 | O=C(Nc1cccc(C(=O)c2ccc(Cl)cc2)c1)C1=C(O)c2ccccc2S(=O)(=O)N1 | 3910 nM
23 | O=C(Nc1ccc(-c2cccc(Cl)c2)cc1)C1=C(O)c2ccccc2S(=O)(=O)N1 | 860 nM
